According to ChEMBL document CHEMBL1130012 (J Med Chem, 1997):

How the values were obtained:
Rattus norvegicus [1] = species on record: Rattus norvegicus; assay: The Biodistribution of the antagonistic compound in male wistar rats, after 15 minutes of injection in the trachea expressed as (body weight-corrected) uptake value; format: organism-based; settings: in vivo, 0.25 h
Rattus norvegicus [2] = assay: The Biodistribution of the antagonistic compound along with pretreated atropine (2.5 mg/kg) in male wistar rats after 15 minutes of injection in the pancreas expressed as (body weight-corrected) uptake value; format: organism-based; settings: in vivo, 0.25 h
Summary of the method: (§1)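 Same protocol, except the pretreatment was saline containing atropine (0.5 mg/0.5 mL; 2.5 mg/kg) given i.v. 1 min before tail-vein injection of the radioligand (1.85-2.78 MBq in 0.4 mL saline) into pentobarbital-anaesthetized (60 mg/kg) male Wistar rats (240 g). Tissues removed at 15 min and counted ex vivo. Uptake is body-weight-corrected DAR = (cpm/g tissue)/(cpm injected/g body weight).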

Rattus norvegicus [3] = assay: The Biodistribution of the antagonistic compound along with pretreated atropine (2.5 mg/kg) in male wistar rats after 15 minutes of injection in the plasma expressed as (body weight-corrected) uptake value; format: organism-based; settings: in vivo, 0.25 h; summary of the method: as §1
Rattus norvegicus [4] = assay: The Biodistribution of the antagonistic compound along with pretreated atropine (2.5 mg/kg) in male wistar rats after 15 minutes of injection in the red blood cells expressed as (body weight-corrected) uptake value; Below limit of detection; format: organism-based; settings: in vivo, 0.25 h; summary of the method: as §1
Rattus norvegicus [5] = assay: The Biodistribution of the antagonistic compound along with pretreated atropine (2.5 mg/kg) in male wistar rats after 15 minutes of injection in the spleen expressed as (body weight-corrected) uptake value; format: organism-based; settings: in vivo, 0.25 h; summary of the method: as §1
Rattus norvegicus [6] = assay: The Biodistribution of the antagonistic compound along with pretreated atropine (2.5 mg/kg) in male wistar rats after 15 minutes of injection in the submandibular gland expressed as (body weight-corrected) uptake value; format: organism-based; settings: in vivo, 0.25 h; summary of the method: as §1
Rattus norvegicus [7] = assay: The Biodistribution of the antagonistic compound along with pretreated atropine (2.5 mg/kg) in male wistar rats after 15 minutes of injection in the testes expressed as (body weight-corrected) uptake value; format: organism-based, Testis; settings: in vivo, 0.25 h; summary of the method: as §1
Rattus norvegicus [8] = assay: The Biodistribution of the antagonistic compound along with pretreated atropine (2.5 mg/kg) in male wistar rats after 15 minutes of injection in the trachea expressed as (body weight-corrected) uptake value; format: organism-based; settings: in vivo, 0.25 h; summary of the method: as §1
Rattus norvegicus [9] = species on record: Rattus norvegicus; assay: The Biodistribution of the antagonistic compound in male wistar rats, after 15 minutes of injection in the bladder expressed as (body weight-corrected) uptake value; format: organism-based, Urinary bladder/Urine; settings: in vivo, 0.25 h
Rattus norvegicus [10] = species on record: Rattus norvegicus; assay: The Biodistribution of the antagonistic compound in male wistar rats, after 15 minutes of injection in the cerebellum expressed as (body weight-corrected) uptake value; Below limit of detection; format: organism-based; settings: in vivo, 0.25 h
Rattus norvegicus [11] = species on record: Rattus norvegicus; assay: The Biodistribution of the antagonistic compound in male wistar rats, after 15 minutes of injection in the cortex expressed as (body weight-corrected) uptake value; Below limit of detection; format: organism-based; settings: in vivo, 0.25 h
Rattus norvegicus [12] = species on record: Rattus norvegicus; assay: The Biodistribution of the antagonistic compound in male wistar rats, after 15 minutes of injection in the fat; format: organism-based; settings: in vivo, 0.25 h
Rattus norvegicus [13] = species on record: Rattus norvegicus; assay: The Biodistribution of the antagonistic compound in male wistar rats, after 15 minutes of injection in the heart expressed as (body weight-corrected) uptake value; format: organism-based; settings: in vivo, 0.25 h
Rattus norvegicus [14] = species on record: Rattus norvegicus; assay: The Biodistribution of the antagonistic compound in male wistar rats, after 15 minutes of injection in the intestine expressed as (body weight-corrected) uptake value; format: organism-based; settings: in vivo, 0.25 h
Rattus norvegicus [15] = species on record: Rattus norvegicus; assay: The Biodistribution of the antagonistic compound in male wistar rats, after 15 minutes of injection in the kidney expressed as (body weight-corrected) uptake value; format: organism-based; settings: in vivo, 0.25 h
Rattus norvegicus [16] = species on record: Rattus norvegicus; assay: The Biodistribution of the antagonistic compound in male wistar rats, after 15 minutes of injection in the lung expressed as (body weight-corrected) uptake value; format: organism-based; settings: in vivo, 0.25 h
Rattus norvegicus [17] = species on record: Rattus norvegicus; assay: The Biodistribution of the antagonistic compound in male wistar rats, after 15 minutes of injection in the muscle expressed as (body weight-corrected) uptake value; format: organism-based, Muscle tissue; settings: in vivo, 0.25 h
Rattus norvegicus [18] = species on record: Rattus norvegicus; assay: The Biodistribution of the antagonistic compound in male wistar rats, after 15 minutes of injection in the pancreas expressed as (body weight-corrected) uptake value; format: organism-based; settings: in vivo, 0.25 h
Rattus norvegicus [19] = species on record: Rattus norvegicus; assay: The Biodistribution of the antagonistic compound in male wistar rats, after 15 minutes of injection in the plasma expressed as (body weight-corrected) uptake value; format: organism-based; settings: in vivo, 0.25 h
Rattus norvegicus [20] = assay: The Biodistribution of the antagonistic compound along with pretreated atropine (2.5 mg/kg) in male wistar rats after 15 minutes of injection in the bladder; format: organism-based, Urinary bladder/Urine; settings: in vivo, 0.25 h; summary of the method: as §1
Rattus norvegicus [21] = assay: The Biodistribution of the antagonistic compound along with pretreated atropine (2.5 mg/kg) in male wistar rats after 15 minutes of injection in the cerebellum; Below limit of detection; format: organism-based; settings: in vivo, 0.25 h; summary of the method: as §1
Rattus norvegicus [22] = assay: The Biodistribution of the antagonistic compound along with pretreated atropine (2.5 mg/kg) in male wistar rats after 15 minutes of injection in the cortex expressed as (body weight-corrected) uptake value; Below limit of detection; format: organism-based; settings: in vivo, 0.25 h; summary of the method: as §1
Rattus norvegicus [23] = assay: The Biodistribution of the antagonistic compound along with pretreated atropine (2.5 mg/kg) in male wistar rats after 15 minutes of injection in the fat expressed as (body weight-corrected) uptake value; format: organism-based, Adipose tissue; settings: in vivo, 0.25 h; summary of the method: as §1
Rattus norvegicus [24] = assay: The Biodistribution of the antagonistic compound along with pretreated atropine (2.5 mg/kg) in male wistar rats after 15 minutes of injection in the heart expressed as (body weight-corrected) uptake value; format: organism-based; settings: in vivo, 0.25 h; summary of the method: as §1
Rattus norvegicus [25] = species on record: Rattus norvegicus; assay: The Biodistribution of the antagonistic compound in male wistar rats, after 15 minutes of injection in the red blood cells expressed as (body weight-corrected) uptake value; Below limit of detection; format: organism-based; settings: in vivo, 0.25 h
Rattus norvegicus [26] = species on record: Rattus norvegicus; assay: The Biodistribution of the antagonistic compound in male wistar rats, after 15 minutes of injection in the spleen; format: organism-based; settings: in vivo, 0.25 h
Rattus norvegicus [27] = species on record: Rattus norvegicus; assay: The Biodistribution of the antagonistic compound in male wistar rats, after 15 minutes of injection in the stomach expressed as (body weight-corrected) uptake value; format: organism-based; settings: in vivo, 0.25 h
Rattus norvegicus [28] = species on record: Rattus norvegicus; assay: The Biodistribution of the antagonistic compound in male wistar rats, after 15 minutes of injection in the submandibular gland expressed as (body weight-corrected) uptake value; format: organism-based; settings: in vivo, 0.25 h
Rattus norvegicus [29] = species on record: Rattus norvegicus; assay: The Biodistribution of the antagonistic compound in male wistar rats, after 15 minutes of injection in the testes expressed as (body weight-corrected) uptake value; format: organism-based, Testis; settings: in vivo, 0.25 h
Rattus norvegicus [30] = assay: The Biodistribution of the antagonistic compound along with pretreated atropine (2.5 mg/kg) in male wistar rats after 15 minutes of injection in the intestine expressed as (body weight-corrected) uptake value; format: organism-based; settings: in vivo, 0.25 h; summary of the method: as §1
Rattus norvegicus [31] = assay: The Biodistribution of the antagonistic compound along with pretreated atropine (2.5 mg/kg) in male wistar rats after 15 minutes of injection in the kidney expressed as (body weight-corrected) uptake value; format: organism-based; settings: in vivo, 0.25 h; summary of the method: as §1
Rattus norvegicus [32] = assay: The Biodistribution of the antagonistic compound along with pretreated atropine (2.5 mg/kg) in male wistar rats after 15 minutes of injection in the liver expressed as (body weight-corrected) uptake value; format: organism-based; settings: in vivo, 0.25 h; summary of the method: as §1
Rattus norvegicus [33] = assay: The Biodistribution of the antagonistic compound along with pretreated atropine (2.5 mg/kg) in male wistar rats after 15 minutes of injection in the lung expressed as (body weight-corrected) uptake value; format: organism-based; settings: in vivo, 0.25 h; summary of the method: as §1
Rattus norvegicus [34] = assay: The Biodistribution of the antagonistic compound along with pretreated atropine (2.5 mg/kg) in male wistar rats after 15 minutes of injection in the muscle expressed as (body weight-corrected) uptake value; format: organism-based, Muscle tissue; settings: in vivo, 0.25 h; summary of the method: as §1
[35] = target: T1, Muscarinic acetylcholine receptor M2 (Rattus norvegicus, UniProt P10980); assay: Binding affinity towards rat Muscarinic acetylcholine receptor M2 was determined
T1 sequence (P10980 whole entry): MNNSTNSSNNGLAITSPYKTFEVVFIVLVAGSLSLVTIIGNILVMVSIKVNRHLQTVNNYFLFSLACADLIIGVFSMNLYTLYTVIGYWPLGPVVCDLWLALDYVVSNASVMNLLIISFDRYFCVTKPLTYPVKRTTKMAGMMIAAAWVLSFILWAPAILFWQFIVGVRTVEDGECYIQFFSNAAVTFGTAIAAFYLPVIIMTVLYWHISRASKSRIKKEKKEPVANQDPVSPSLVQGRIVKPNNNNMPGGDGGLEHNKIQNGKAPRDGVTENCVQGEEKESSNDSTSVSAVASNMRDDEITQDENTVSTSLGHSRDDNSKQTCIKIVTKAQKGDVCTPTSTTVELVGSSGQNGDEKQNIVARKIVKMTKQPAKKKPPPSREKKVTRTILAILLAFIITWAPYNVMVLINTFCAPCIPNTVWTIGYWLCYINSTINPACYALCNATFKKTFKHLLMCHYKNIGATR

[36] = target: T2, Muscarinic acetylcholine receptor M1 (Bos taurus, UniProt Q8WMX0); format: cell membranes, Brain, Membrane
T2 sequence (Q8WMX0 whole entry): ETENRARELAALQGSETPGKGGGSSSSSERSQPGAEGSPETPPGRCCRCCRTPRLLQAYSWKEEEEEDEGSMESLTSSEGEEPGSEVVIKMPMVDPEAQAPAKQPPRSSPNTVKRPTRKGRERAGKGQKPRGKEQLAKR

[37] = target: T3, Muscarinic acetylcholine receptor M1 (Rattus norvegicus, UniProt P08482); assay: Binding affinity towards rat Muscarinic acetylcholine receptor M1 was determined
T3 sequence (P08482 whole entry): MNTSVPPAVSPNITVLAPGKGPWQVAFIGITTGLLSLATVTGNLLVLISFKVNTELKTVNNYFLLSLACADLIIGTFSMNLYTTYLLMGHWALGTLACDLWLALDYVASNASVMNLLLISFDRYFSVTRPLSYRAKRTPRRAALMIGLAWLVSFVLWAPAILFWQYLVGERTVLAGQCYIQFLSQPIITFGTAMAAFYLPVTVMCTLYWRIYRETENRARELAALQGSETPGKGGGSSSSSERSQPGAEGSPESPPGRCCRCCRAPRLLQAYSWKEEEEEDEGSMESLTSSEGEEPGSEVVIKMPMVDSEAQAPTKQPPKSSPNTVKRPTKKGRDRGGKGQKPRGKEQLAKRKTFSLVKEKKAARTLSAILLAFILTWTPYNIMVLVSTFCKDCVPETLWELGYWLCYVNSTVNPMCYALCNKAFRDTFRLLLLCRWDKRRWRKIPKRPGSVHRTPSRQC

Rattus norvegicus [38] = species on record: Rattus norvegicus; assay: The Biodistribution of the antagonistic compound in male wistar rats, after 15 minutes of injection in the liver expressed as (body weight-corrected) uptake value; format: organism-based; settings: in vivo, 0.25 h
Rattus norvegicus [39] = assay: The Biodistribution of the antagonistic compound along with pretreated atropine (2.5 mg/kg) in male wistar rats after 15 minutes of injection in the stomach expressed as (body weight-corrected) uptake value; format: organism-based; settings: in vivo, 0.25 h; summary of the method: as §1

C[N+]1(C)CCC(OC(=O)[C@](O)(c2ccccc2)C2CCCCC2)CC1.[I-]
Uptake value (Rattus norvegicus [1]): 0.89 | Uptake value (Rattus norvegicus [2]): 0.35 | Uptake value (Rattus norvegicus [3]): 0.19 | Uptake value (Rattus norvegicus [4]): Not Active | Uptake value (Rattus norvegicus [5]): 0.12 | Uptake value (Rattus norvegicus [6]): 0.23 | Uptake value (Rattus norvegicus [7]): 0.16 | Uptake value (Rattus norvegicus [8]): 0.26 | Uptake value (Rattus norvegicus [9]): 4.68 | Uptake value (Rattus norvegicus [10]): Not Active | Uptake value (Rattus norvegicus [11]): Not Active | Uptake value (Rattus norvegicus [12]): 0.1 | Uptake value (Rattus norvegicus [13]): 12.78 | Uptake value (Rattus norvegicus [14]): 6.08 | Uptake value (Rattus norvegicus [15]): 2.75 | Uptake value (Rattus norvegicus [16]): 1.03 | Uptake value (Rattus norvegicus [17]): 0.07 | Uptake value (Rattus norvegicus [18]): 2.85 | Uptake value (Rattus norvegicus [19]): 0.1 | Uptake value (Rattus norvegicus [20]): 5.92 | Uptake value (Rattus norvegicus [21]): Not Active | Uptake value (Rattus norvegicus [22]): Not Active | Uptake value (Rattus norvegicus [23]): 0.37 | Uptake value (Rattus norvegicus [24]): 0.12 | Uptake value (Rattus norvegicus [25]): Not Active | Uptake value (Rattus norvegicus [26]): 1.23 | Uptake value (Rattus norvegicus [27]): 2.76 | Uptake value (Rattus norvegicus [28]): 2.64 | Uptake value (Rattus norvegicus [29]): 0.12 | Uptake value (Rattus norvegicus [30]): 0.97 | Uptake value (Rattus norvegicus [31]): 4.32 | Uptake value (Rattus norvegicus [32]): 9.41 | Uptake value (Rattus norvegicus [33]): 0.11 | Uptake value (Rattus norvegicus [34]): 0.07 | Ki [35]: 0.21 nM | Ki [36]: 0.02 nM | Ki [37]: 0.01 nM | Uptake value (Rattus norvegicus [38]): 5.42 | Uptake value (Rattus norvegicus [39]): 0.22
